A selection: hits, their analogues and other compounds. The true share with any hit is near 1.4%.
Tb MetRS inh = Trypanosoma brucei MetRS inhibition; AID 624268; inhibition, % at 11.9 µM; purified T. brucei MetRS, ATP depletion, Kinase-Glo luminescence; hit rate 0.4% among 360,000;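 active = inhibition above a per-plate cutoff of the control wells' mean inhibition plus 3 SD, cut at about 5.5% in these data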
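Material: parasite MetRS enzyme / Replication: singlicate, one well per compound / Signal: luminescence of leftover ATP / Schedule: 2 h aminoacylation at 25 °C after 15 min preincubation / Medium: HEPES-MgCl2-KCl buffer plus DTT, spermine, BSA, pyrophosphatase / Doses: 11.9 µM single point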
HDAC3 inhib = inhibitors of human histone deacetylase 3; recombinant HDAC3, fluorogenic peptide/trypsin coupled, fluorescence; inhibition, % at 8.3 µM; hit rate 0.15% among 320,000; AID 2718; in the data active = inhibition above about 26%, passing the limit was not always enough; inconclusive = no clear call, values can overlap the other calls
Target sequence (O15379 whole entry, looked up): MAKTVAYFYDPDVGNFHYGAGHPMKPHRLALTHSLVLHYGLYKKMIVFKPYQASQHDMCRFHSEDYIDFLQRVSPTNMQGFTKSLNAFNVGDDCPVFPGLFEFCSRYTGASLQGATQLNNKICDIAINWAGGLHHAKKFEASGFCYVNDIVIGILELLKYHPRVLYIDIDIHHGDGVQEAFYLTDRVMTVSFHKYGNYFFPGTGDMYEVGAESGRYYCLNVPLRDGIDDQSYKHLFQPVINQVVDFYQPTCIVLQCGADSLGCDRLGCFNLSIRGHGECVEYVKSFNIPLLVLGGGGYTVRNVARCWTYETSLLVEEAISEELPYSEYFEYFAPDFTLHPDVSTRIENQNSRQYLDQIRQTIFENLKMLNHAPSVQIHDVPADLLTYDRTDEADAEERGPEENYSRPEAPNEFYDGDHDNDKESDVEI
IDE act = IDE (human) activation, cell-based; HEK cells, FAbeta-B cleavage, fluorescence polarization; 0% vehicle, 100% cell-free pure enzyme wells; hit rate 0.073% among 340,000; activation, % at 5.96 µM;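 active = activation above the mean of all tested compounds plus 3 SD, set per screening campaign, cut at about 17% in these data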
IDE cell inh = inhibits human insulin-degrading enzyme in HEK cells; P14735; FAbetaB cleavage, fluorescence polarization; inhibition, % at 5.59 µM; hit rate 0.41% among 320,000;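 active = percent inhibition above the average of all tested compounds plus 3 SD, set per screening campaign, cut at about 16% in these data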;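 note: IDE supplied by intact live HEK cells; FP after avidin binding of uncleaved biotin substrate so inhibition keeps polarization high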
Efflux pump inh = blocks antifungal efflux pumps in multiplex yeast assay; S. cerevisiae Candida pump triplex, Nile Red efflux; inhibition, % at 10 µM; hit rate 0.44% among 330,000; AID 485275;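 active = plate passing quality check with inhibition over a set limit, or well fluorescence over plate mean plus 4 SD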;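 note: Nile Red retained in pooled yeast measured as flow cytometry median fluorescence; higher means more Nile Red kept so more efflux inhibition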
CR mimetic SO = yeast age-related superoxide inhibition as caloric restriction mimetic; S. cerevisiae aged cells, superoxide DHE fluorescence; stronger effect = lower value; superoxide response (% of plate mean), % at 10 µM; hit rate 0.18% among 330,000;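 active = superoxide response under a set limit, about three screen SD below normal, cut at about 65% in these data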;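 note: yeast aged for seven days with compound at 30 °C before DHE staining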
CR mimetic CP = yeast aging superoxide inhibition, cherry pick confirmation; shares compounds with CR mimetic SO; S. cerevisiae aging, superoxide DHE fluorescence; stronger effect = lower value; superoxide response (% of plate), % at 10 µM; hit rate 1% among 850; AID 434994;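 active = superoxide signal below 65% of the plate average of sample wells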;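 note: cells aged with compound for 7 days at 30 degrees C before staining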
DHE fluor count = counter-screen for compounds affecting DHE oxidation and fluorescence in yeast; shares compounds with CR mimetic SO; S. cerevisiae BY4741, flow cytometry; stronger effect = lower value; fluorescence response, % at 10 µM; 850 tested, under 10 active; AID 435000;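 active = fluorescence response below 15%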;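 note: lower means stronger quenching of DHE signal or ROS scavenging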
IDE inh confirm = cellular human IDE inhibition, confirmation; hit rate 51% among 1,200; shares compounds with IDE cell inh; inhibition, % at 5.59 µM; HEK cells, FAbetaB cleavage, fluorescence polarization; AID 435028;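 active = mean inhibition across triplicate wells above the cutoff set by the earlier primary insulin-degrading enzyme screen, cut at about 16% in these data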
HEK293 tox = kills HEK cells in IDE inhibitor counter-screen; hit rate 28% among 1,200; inhibition, % at 5.59 µM; AID 449730; shares compounds with IDE cell inh; HEK293 cytotoxicity, ATP luminescence; in the data active = inhibition above about 22%
Cmpd fluor yeast = counter-screen for efflux pump inhibitors: compound fluorescence; shares compounds with Efflux pump inh; S. cerevisiae AD/pABC3, flow cytometry; fluorescence ratio to DMSO, % at 10 µM; hit rate 4% among 1,700;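 active = fluorescence ratio to DMSO above its plate's cutoff, the plate mean ratio plus 5 SD, cut at about 210% in these data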;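 note: unstained yeast with no Nile Red so the signal is compound autofluorescence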
CaMdr1 efflux inh = inhibitors of Candida albicans Mdr1 efflux pump. shares compounds with Efflux pump inh. hit rate 1% among 1,700. S. cerevisiae AD/CaMDR1, Nile Red efflux, flow cytometry. inhibition, % at 10 µM; in the data active = inhibition above about 26%;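 note: higher means more Nile Red retained so more efflux inhibition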
Cdr2 pump inh = blocks the Candida albicans Cdr2 efflux pump in yeast | shares compounds with Efflux pump inh | S. cerevisiae AD/CaCDR2, Nile Red retention, flow cytometry | Nile Red retention ratio vs DMSO, % at 10 µM | hit rate 4% among 1,700 | AID 588520; in the data active = Nile Red retention ratio vs DMSO above about 190%;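 note: higher ratio means more blocking of Cdr2 efflux of the dye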
CaCdr1 efflux inh = Candida Cdr1 efflux pump inhibition | S. cerevisiae AD/CaCDR1, Nile Red efflux, flow cytometry | shares compounds with Efflux pump inh | hit rate 1% among 1,700 | inhibition, % at 10 µM;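 active = inhibition above the screen-wide mean plus twice its standard deviation, cut at about 32% in these data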
Tb MetRS conf = Trypanosoma brucei MetRS inhibition confirmed | shares compounds with Tb MetRS inh | T. brucei MetRS enzyme, luminescence (ATP depletion) | inhibition, % at 11.9 µM | hit rate 93% among 1,400 | AID 624412; in the data active = inhibition above about 7%
Jurkat cytotox = Jurkat T cell cytotoxicity for MetRS hits. AID 624413. shares compounds with Tb MetRS inh. hit rate 12% among 1,400. inhibition, % at 8.3 µM. Jurkat cells viability, ATP luminescence; in the data active = inhibition above about 15%
TbMetRS FP orth = inhibits T. brucei methionyl tRNA synthetase in orthogonal FP test; shares compounds with Tb MetRS inh; purified T. brucei MetRS, fluorescence polarization; inhibition, % at 11.9 µM; hit rate 44% among 1,400; AID 651607; in the data active = inhibition above about 17%
Numbers stand for hits; n = inactive; u = inconclusive; x = not tested or not shown.

SMILES	Tb MetRS inh	HDAC3 inhib	IDE act	IDE cell inh	Efflux pump inh	CR mimetic SO	CR mimetic CP	DHE fluor count	others
Cc1ccc(-c2nnc(Nc3ccc4c(c3)OCO4)c3ccccc23)cc1S(=O)(=O)NCCO	n	n	n	n	13	n	n	n	Cmpd fluor yeast=n;CaMdr1 efflux inh=n;Cdr2 pump inh=n;CaCdr1 efflux inh=n
Cc1cc(C(=O)NNc2c(Cl)cccc2Cl)n(C(C)(C)C)n1	n	n	n	n	n	n	x	x
O=[N+]([O-])c1ccccc1N/N=C/c1c[nH]c2ccccc12	n	n	n	n	n	n	x	x
O=C(Nc1ccc(F)cc1)C(=O)c1c(O)[nH]c2ccc([N+](=O)[O-])cc12	n	n	n	n	n	64	n	n
Cc1cccc(C)c1-n1nnnc1-c1nc2cc(Br)ccc2[nH]c1=O	n	x	x	x	x	x	x	x
Cc1c(C(=O)O)oc2ccc(S(=O)(=O)NC3CCCCCCC3)cc12	n	n	n	n	1.0	63	n	n	Cmpd fluor yeast=n;CaMdr1 efflux inh=n;Cdr2 pump inh=n;CaCdr1 efflux inh=n
COc1ccc(NC(=O)COC(=O)Cc2ccc(Br)cc2)cc1	n	n	n	n	n	n	x	x
O=C1c2ccc([N+](=O)[O-])cc2C(=O)N1c1ccc(Cl)cn1	n	n	n	n	n	n	x	x
O=C1C2CC=CCC2C(=O)N1Cc1ccccc1Cl (stereo unspecified)	n	n	n	n	n	n	x	x
CCCCNC(=O)CCn1nc(-c2ccc(C)cc2)c2ccccc2c1=O	n	n	n	n	n	n	x	x
CCCn1c2ccccc2c2cc(C(=O)O)ccc21	n	n	n	n	n	n	n	n
O=C(Cc1ccc(Cl)cc1)Nc1cc(S(=O)(=O)N2CCOCC2)ccc1N1CCCC1	39	n	n	n	n	n	n	n	Tb MetRS conf=52;Jurkat cytotox=n;TbMetRS FP orth=28
COc1ccc2cc3cc(C(=O)NCc4ccc5c(c4)OCO5)oc3nc2c1	n	n	n	n	n	n	x	x
COc1ccc(NC(=O)COC(=O)COc2ccc(Br)cc2)cc1	n	n	n	n	n	n	x	x
Cc1ccc2nc(-c3ccc(NC(=O)c4ccco4)cc3)[nH]c2c1	n	n	n	17	n	n	x	x	IDE inh confirm=n;HEK293 tox=n
COc1ccc(C2c3ccc(O)cc3Oc3ncn4nc(-c5ccncc5)nc4c32)cc1OC (stereo unspecified)	n	n	n	n	n	n	x	x
CCn1c2ccccc2c2cc(/C(C)=N/O)ccc21	n	n	n	n	n	n	n	n
CCC(CO)Oc1cc(NCc2ccc(O)cc2)c2ncn(C(C)C)c2c1 (stereo unspecified)	n	n	n	n	n	65	n	n

Screening data: PubChem, several laboratories
